# Source: ChEMBL document CHEMBL1221207, “Expanding the promiscuity of a natural-product glycosyltransferase by directed evolution” (Nat Chem Biol, 2007)
# Positions count from the first letter of the chain named. Names may count otherwise.
# B1: Oleandomycin glycosyltransferase (Streptomyces antibioticus), Q53685 (protein)
# chain: MTTQTTPAHIAMFSIAAHGHVNPSLEVIRELVARGHRVTYAIPPVFADKVAATGPRPVLYHSTLPGPDADPEAWGSTLLDNRRTFLNDAIQALPQLADAYADDIPDLVLHDITSYPARVLARRWGVPAVSLSPNLVAWKGYEEEVAEPMWREPRQTERGRAYYARFEAWLKENGITEHPDTFASHPPRSLVLIPKALQPHADRVDEDVYTFVGACQGDRAEEGGWQRPAGAEKVVLVSLGSAFTKQPAFYRECVRAFGNLPGWHLVLQIGRKVTPAELGELPDNVEVHDWVPQLAILRQADLFVTHAGAGGSQEGLATATPMIAVPQAVDQFGNADMLQGLGVARKLATEEATADLLRETALALVDDPEVARRLRRIQAEMAQEGGTRRAADLIEAELPARHERQEPVGDRPNVGDRPAGVRSDRQRSAL
# B2: Oleandomycin glycosyltransferase (Streptomyces antibioticus), Q53685 P67T,S132F,A242V (protein)
# chain: B1 chain with P67T, S132F, A242V
# Tests used:
# [1] = molecular target: T1, Oleandomycin glycosyltransferase (Streptomyces antibioticus) (UniProt Q53685); assay: Activity at Streptomyces antibioticus wild-type OleD assessed as as rate of glucoside formation measured as nanomoles of product formed per minute per mg of enzyme
# T1 sequence (whole entry): B1 chain
# [2] = test system: T2, Oleandomycin glycosyltransferase (Streptomyces antibioticus), Q53685 [P67T]; assay: Activity of Streptomyces antibioticus OleD P67T mutant assessed as as rate of glucoside formation measured as nanomoles of product formed per minute per mg of enzyme
# T2 sequence (whole entry): B1 chain with P67T
# [3] = molecular target: T1, Oleandomycin glycosyltransferase (Streptomyces antibioticus); assay: Activity of Streptomyces antibioticus OleD […] mutant assessed as as rate of glucoside formation measured as nanomoles of product formed per minute per mg of enzyme
# [4] = test system: T3, Oleandomycin glycosyltransferase (Streptomyces antibioticus), Q53685 [A242V]; assay: Activity of Streptomyces antibioticus OleD A242V mutant assessed as as rate of glucoside formation measured as nanomoles of product formed per minute per mg of enzyme
# T3 sequence (whole entry): B1 chain with A242V
# [5] = test system: T4, Oleandomycin glycosyltransferase (Streptomyces antibioticus), Q53685 [P67T,S132F,A242V]; assay: Activity of Streptomyces antibioticus OleD P67T/S132F/A242V mutant assessed as as rate of glucoside formation measured as nanomoles of product formed per minute per mg of enzyme
# T4 sequence (whole entry): B1 chain with P67T, S132F, A242V
# [6] = substrate: Cc1cc(=O)oc2cc(O)ccc12; assay: Ratio of Kcat to Km for Streptomyces antibioticus wild-type OleD assessed as as rate of glucoside formation using varying compound concentration by enzyme kinetics assay
# How it was run: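 Wild-type OleD steady-state kinetics with 4-methylumbelliferone as the variable acceptor, up to 10 mM (its solubility limit in water/DMSO), and UDP-glucose as donor. Read-out was the rate of glucoside formation. kcat/Km was obtained by linear regression of rate against acceptor concentration.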
# [7] = substrate: Cc1cc(=O)oc2cc(O)ccc12; assay: Activity of Streptomyces antibioticus wild-type OleD assessed as as rate of glucoside formation at 10 mM using varying NDP sugar UDP-glucose concentration by enzyme kinetics assay
# How it was run: (§1)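 Steady-state kinetics of wild-type OleD glucosylating the acceptor 4-methylumbelliferone to its 7-O-glucoside, with the acceptor fixed at 10 mM and donor UDP-glucose as the variable substrate. Apparent donor kinetic parameters were taken from the rate versus UDP-glucose concentration data.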
# [8] = substrate: Cc1cc(=O)oc2cc(O)ccc12; assay: Ratio of Kcat to Km for Streptomyces antibioticus wild-type OleD assessed as as rate of glucoside formation at 10 mM using varying NDP sugar UDP-glucose concentration by enzyme kinetics assay; how it was run: as §1
# [9] = substrate: Cc1cc(=O)oc2cc(O)ccc12; assay: Activity of Streptomyces antibioticus OleD P67T/S132F/A242V mutant assessed as as rate of glucoside formation using varying compound concentration by enzyme kinetics assay
# How it was run: (§2)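 Steady-state kinetics with the acceptor 4-methylumbelliferone as the variable substrate and UDP-Glc as donor. The acceptor limit was its solubility in water/DMSO, 10 mM. Apparent Km and kcat were derived from the saturation curve.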
# [10] = substrate: Cc1cc(=O)oc2cc(O)ccc12; assay: Ratio of Kcat to Km for Streptomyces antibioticus OleD P67T/S132F/A242V mutant assessed as as rate of glucoside formation using varying compound concentration by enzyme kinetics assay; how it was run: as §2
# [11] = substrate: Cc1cc(=O)oc2cc(O)ccc12; assay: Activity of Streptomyces antibioticus OleD P67T/S132F/A242V mutant assessed as rate of glucoside formation at 10 mM using varying NDP sugar UDP-glucose concentration by enzyme kinetics assay
# How it was run: (§3)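 Steady-state kinetics with donor UDP-Glc varied at a fixed concentration of the acceptor 4-methylumbelliferone. The result was reported as an apparent donor Km, with kcat from the same analysis.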
# [12] = substrate: Cc1cc(=O)oc2cc(O)ccc12; assay: Ratio of Kcat to Km for Streptomyces antibioticus OleD P67T/S132F/A242V mutant assessed as rate of glucoside formation at 10 mM using varying NDP sugar UDP-glucose concentration by enzyme kinetics assay; how it was run: as §3
Molecule,Activity [1] [nmol/min],Activity [2] [nmol/min],Activity [3] [nmol/min],Activity [4] [nmol/min],Activity [5] [nmol/min],also measured
O=c1c(-c2ccc(O)cc2)coc2cc(O)cc(O)c12,3.4,28.8,8.8,14.1,26,
O=C(O)Cc1cc(=O)oc2cc(O)ccc12,,0.22,0.08,0.16,3.6,
CC(C)=CCc1cc(C(=O)Nc2c(O)c3ccc(O)c(C)c3oc2=O)ccc1O,0.24,0.65,0.49,0.33,1.14,
O=C(O)c1cc2ccc(O)cc2oc1=O,0.01,0.022,0.022,0.01,0.62,
CO[C@H]1C[C@H](O[C@H]2[C@H](C)[C@@H](O[C@@H]3O[C@H](C)C[C@H](N(C)C)[C@H]3O)[C@@H](C)C[C@@]3(CO3)C(=O)[C@H](C)[C@@H](O)[C@@H](C)[C@@H](C)OC(=O)[C@@H]2C)O[C@@H](C)[C@@H]1O,700,200,1490,70,13,
O=c1c(-c2ccc(O)cc2)coc2cc(O)ccc12,4.2,16,5.5,8.5,24,
O=c1c(O)c(-c2ccc(O)cc2)oc2cc(O)cc(O)c12,13.2,99.9,23,15.3,28,
B1,,,,,,kcat/Km [6]: 3 M⁻¹ s⁻¹; Km [7]: 300 µM; kcat [7]: 0.00867 s⁻¹; kcat/Km [8]: 28.8 M⁻¹ s⁻¹
B2,,,,,,Km [9]: 140 µM; kcat [9]: 0.0247 s⁻¹; kcat/Km [10]: 177 M⁻¹ s⁻¹; Km [11]: 0.03 min⁻¹; kcat [11]: 0.0215 s⁻¹; kcat/Km [12]: 717 M⁻¹ s⁻¹
